TRPC4 PAM: positive allosteric modulators of TRPC4, primary screen, cell-based, mouse TRPC4beta, HEK293 mu-opioid, Fluo-4 calcium | DAMGO EC20, Fluo-4 Ca2+ flux; hits give high values | B-score at 10 µM | 0.42% of 310,000 active | Short transient receptor potential channel 4 (Mus musculus), Q9QUQ5;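 active = B-score of calcium response area above 5 SD of library B-scores, with initial fluorescence ratio within 5 SD of library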;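 also: B-score of integrated fluorescence ratio over time as area under calcium response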
TRPC6 inhibitor: mouse TRPC6 channel inhibitors, primary screen, cell-based, HEK293, membrane potential dye; B-score at 10 µM; ACh-evoked depolarization; hits give low values; Short transient receptor potential channel 6 (Mus musculus), Q61143; 1.1% of 310,000 active; AID 2553, 2010;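 active = B-score under library mean minus 3 SD, initial fluorescence not abnormally high, positive integrated signal ratio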;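 also: B-score derived from integrated fluorescence ratio over the kinetic read; more negative B-score means stronger inhibition of depolarization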
Target sequence (Q61143 whole entry, looked up): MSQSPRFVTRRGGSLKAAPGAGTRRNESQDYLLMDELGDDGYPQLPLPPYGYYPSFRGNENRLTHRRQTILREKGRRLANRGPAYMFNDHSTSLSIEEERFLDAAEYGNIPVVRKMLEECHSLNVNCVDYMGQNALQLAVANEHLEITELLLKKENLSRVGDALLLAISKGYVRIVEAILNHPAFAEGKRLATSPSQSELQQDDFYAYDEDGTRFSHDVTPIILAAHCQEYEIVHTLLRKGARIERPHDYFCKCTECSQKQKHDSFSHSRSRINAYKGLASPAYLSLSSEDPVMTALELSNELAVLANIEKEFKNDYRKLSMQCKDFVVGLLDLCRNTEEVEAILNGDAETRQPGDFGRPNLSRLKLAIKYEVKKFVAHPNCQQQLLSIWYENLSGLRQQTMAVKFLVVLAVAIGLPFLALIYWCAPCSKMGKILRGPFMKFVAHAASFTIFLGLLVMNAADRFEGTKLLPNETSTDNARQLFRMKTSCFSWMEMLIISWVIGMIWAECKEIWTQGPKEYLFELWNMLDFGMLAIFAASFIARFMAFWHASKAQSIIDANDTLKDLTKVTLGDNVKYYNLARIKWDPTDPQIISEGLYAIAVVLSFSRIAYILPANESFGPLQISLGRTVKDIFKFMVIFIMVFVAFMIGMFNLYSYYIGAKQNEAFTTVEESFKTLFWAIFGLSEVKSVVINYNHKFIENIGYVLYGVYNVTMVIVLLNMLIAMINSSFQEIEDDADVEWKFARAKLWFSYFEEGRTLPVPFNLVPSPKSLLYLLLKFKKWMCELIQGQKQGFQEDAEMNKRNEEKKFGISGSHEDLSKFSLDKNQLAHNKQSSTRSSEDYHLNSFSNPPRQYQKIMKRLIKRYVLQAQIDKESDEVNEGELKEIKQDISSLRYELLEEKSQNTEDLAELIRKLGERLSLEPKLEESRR
TRPC6 act: mouse TRPC6 channel activators, primary screen, cell-based, HEK293, membrane potential dye | 0.13% of 310,000 active | HEK293-TRPC6 membrane potential dye fluorescence; hits give high values | B-score at 10 µM;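 active = B-score of the integrated fluorescence ratio above library mean plus 3 SD, and starting fluorescence ratio within library mean plus 5 SD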;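 also: higher score means more depolarization so channel activation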
TRPC4 block: inhibitors of mouse TRPC4 channel, primary screen, Fluo4 calcium, HEK293 TRPC4beta/mu-opioid cells; Short transient receptor potential channel 4 (Mus musculus), Q9QUQ5; DAMGO-evoked Fluo4 calcium flux; hits give low values; B-score at 10 µM; 0.39% of 300,000 active; AID 2247, 2010;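 active = B-score over 3 SD under the library average, no early fluorescence shift, positive overall ratio signal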
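Test system – stable TRPC4beta/mu-opioid receptor HEK293 cells · Probe or stimulus – DAMGO, a submaximal dose followed by a maximal one · Dosing – one concentration per compound · Signal – Fluo4 calcium fluorescence by kinetic imaging, 5 s 1 Hz baseline · Evaluation – per-well B score of integrated baseline-normalized Fluo4 ratio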
Kir21 block: inhibitors of mouse Kir2.1 inward-rectifier potassium channel; Inward rectifier potassium channel 2 (Mus musculus), P35561; HEK293-Kir2.1, FluxOR thallium flux fluorescence; hits give low values; B-score at 10 µM; 0.85% of 310,000 active; AID 1672, 2009;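 active = fluorescence ratio B-score at or below minus 3 SD of library scores, with starting-brightness B-score within 2 SD, cut at about -4.2 in these data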;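 also: channel flux triggered by added potassium and thallium sulfate stimulus; B-score of peak minus minimum fluorescence over baseline after thallium stimulus; more negative B-score means stronger Kir2.1 block with less thallium influx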
TRPC4 agonist: activators of mouse TRPC4 channel, primary screen, Fluo4 calcium, HEK293 TRPC4beta/mu-opioid cells | Fluo4 calcium fluorescence; hits give high values | B-score at 10 µM | 0.49% of 310,000 active | AID 2237, 2010;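 active = B-score above 5 SD of library B-scores, and initial fluorescence ratio not above library mean plus 5 SD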;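 also: positive B-score marks a calcium rise read as TRPC4 activation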
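Incubation: 45 min room-temperature Fluo4 loading, 110 s read / System: HEK293 cells stably co-expressing mouse TRPC4beta and mu-opioid receptor / Signal: Fluo4 fluorescence, kinetic / Control set: buffer (low) and maximal DAMGO (high) / Measure: integrated baseline-normalised fluorescence ratio, converted to per-well B score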
hERG ctr: hERG channel inhibition, counter-screen for Kir2.1 inhibitor project, cell-based, thallium flux; inhibition, % at 10 µM; hERG-expressing cells; AID 2236, 2010; 20% of 320 active; shares compounds with Kir21 block;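 also: host cells are CHO cells stably expressing hERG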
KCNK9 inh: KCNK9 channel inhibition, selectivity assay for Kir2.1 inhibitor project, cell-based; shares compounds with Kir21 block; KCNK9-expressing cells, ion flux inhibition; inhibition, % at 10 µM; 5% of 320 active
Kir2-1 patch inh: mouse Kir2.1 channel blockers, Kir2.1 inhibitor project, cell-based, secondary, automated electrophysiology; shares compounds with Kir21 block; Kir2.1 cells, automated patch-clamp current inhibition; inhibition, % at 25 µM; 71% of 320 active; AID 463252, 2010
TRPC4 sel inh 2: second selectivity test of TRPC6 inhibitors: effect on mouse TRPC4. shares compounds with TRPC6 inhibitor. HEK293 TRPC4/MOR, membrane potential dye fluorescence; channel activated by saturating DAMGO dose. inhibition, % at 10 µM. 42% of 920 active. AID 2776;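 active = compounds whose fluorescence signal differed from control wells by over 3 SD, either direction, in both duplicate plates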
TRPC4 spec: mouse TRPC4 modulation by TRPC6 hits, confirmation, selectivity assay for TRPC6 inhibitor project, cell-based, HEK293 TRPC4/mu-opioid, membrane potential dye; 61% of 920 active; activity change, negative = inhibition, % at 10 µM; membrane potential fluorescence; shares compounds with TRPC6 inhibitor;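 active = rise or fall in signal beyond 3 SD of buffer-only wells in both replicate plates, either sign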;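 also: integrated kinetic ratio of fluorescence range over baseline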
HEK293 MPD ctr 2-1: nonspecific membrane potential effects, parental HEK293, confirmation, counter-screen for TRPC6 inhibitor project, cell-based, second counter screen; shares compounds with TRPC6 inhibitor; parental HEK293 membrane potential dye fluorescence; maximal acetylcholine challenge after compound addition; signal change vs control, % at 10 µM; 31% of 920 active;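 active = membrane potential signal moving either way by over 3 SD of the maximum-effect control, in both duplicate plates, meaning non-specific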
HEK293 MPD ctr-1: membrane potential modulation in parental HEK293, confirmation, counter-screen for TRPC6 inhibitor project, cell-based. 60% of 920 active. parental HEK293 membrane potential dye fluorescence. shares compounds with TRPC6 inhibitor. AID 2780, 2010. membrane potential signal change, % at 10 µM;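 active = membrane potential signal shifting up or down by more than 3 SD of buffer-only wells, on both duplicate plates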
HEK293 MPD ctr-2: parental HEK293 membrane potential modulation, confirmation, counter-screen for TRPC6 modulator project, cell-based | shares compounds with TRPC6 inhibitor | membrane potential dye fluorescence | membrane potential signal change, % at 10 µM | 51% of 2,400 active;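 active = membrane potential signal moves up or down beyond 5 SD from buffer-only wells, on both duplicate plates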
HEK293 MPD ctr 2-2: second counter-screen for TRPC6 modulators: effect in parental HEK293 cells | membrane potential dye fluorescence; after compound, maximal acetylcholine stimulation | 14% of 2,400 active | shares compounds with TRPC6 inhibitor | inhibition, % at 10 µM;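 active = membrane potential signal drops by more than 5 SD from the mean control signal, in both duplicate plates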;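 also: plate controls were acetylcholine ECmax control wells for no effect and buffer only wells for full effect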
TRPC4/MOR mod: TRPC4 modulation by TRPC6 hit compounds, confirmation, selectivity assay for TRPC6 modulator project, cell-based, HEK293 TRPC4/mu-opioid, membrane potential dye, mouse. membrane potential fluorescence. shares compounds with TRPC6 inhibitor. AID 488927, 2010. 69% of 2,400 active. percent change from control (negative = decrease, positive = increase), % at 10 µM;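 active = membrane potential signal moved up or down beyond 5 SD of buffer control wells, in both duplicate plates, actives on both sides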;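 also: plate controls were assay buffer wells for no effect and DAMGO maximal-effect wells for full effect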
TRPC4/MOR inh 2: second check of whether TRPC6 modulators also affect mouse TRPC4; inhibition, % at 10 µM; 55% of 2,400 active; HEK293 TRPC4/mu-opioid, membrane potential dye fluorescence; stimulated with maximal-effect DAMGO; AID 488928; shares compounds with TRPC6 inhibitor;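 active = drop in membrane potential signal beyond 5 SD of the control wells in both duplicate plates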;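 also: TRPC4 counter screen for TRPC6 hits run under conditions tuned for TRPC6 not TRPC4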
TRPC6 block conf: mouse TRPC6 channel inhibitors, confirmation, HEK293 cells, membrane potential dye, duplicate; shares compounds with TRPC6 inhibitor; ACh-evoked depolarization; inhibition, % at 10 µM; 43% of 3,300 active;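 active = fluorescence ratio falls more than 5 SD below the full-stimulation control mean, in both duplicate runs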;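 also: integrated fluorescence ratio of peak minus minimum over baseline after agonist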
TRPC6 act confirm: mouse TRPC6 channel activators, confirmation, HEK293 cells, membrane potential dye, duplicate. 11% of 2,800 active. shares compounds with TRPC6 inhibitor. activation, % at 10 µM. AID 488961, 2010. HEK293-TRPC6 membrane potential dye fluorescence, FDSS;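 active = ratio signal rise beyond 5 SD above unstimulated control wells' mean, seen in both duplicate runs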;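 also: plate controls were buffer EC0 wells for no effect and acetylcholine ECmax response for full effect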
* hit, by the source's call; i = inactive; . = not tested or not shown; + = active, no number. Hits are enriched below; roughly 2.9% of the tested compounds scored in any of these assays. Unless noted, no rule for the calls is given here.

SMILES	TRPC4 PAM	TRPC6 inhibitor	TRPC6 act	TRPC4 block	Kir21 block	TRPC4 agonist	hERG ctr	KCNK9 inh	Kir2-1 patch inh	others
COc1cc(C)c(CNCCc2c[nH]c3ccccc23)cc1C	i	i	i	i	-6.9*	144*	i	i	9.0%*
COc1ccc2ccccc2c1CNCCc1ccccc1	i	-7.8*	i	i	-8.9*	i	i	i	29%*	TRPC4 sel inh 2=i;TRPC4 spec=16%*;HEK293 MPD ctr 2-1=i;HEK293 MPD ctr-1=5.0%*;TRPC6 block conf=66%*
Cc1cc(-c2ccccc2)cc(-c2ccccc2)[n+]1CCc1ccccc1	i	i	i	i	-6.9*	i	.	.	.
CC1CC(OC(=O)c2ccccc2)(c2ccccc2)C(C)CN1C (stereo not given)	i	i	i	i	-1.4	i	.	.	.
COc1cc(/C=C/[N+](=O)[O-])ccc1O	i	i	i	i	-0.08	i	.	.	.
CN(C)CC#CCC(O)(c1ccccc1)C1CCCC1 (stereo not given)	i	i	i	i	-1.1	i	.	.	.
N[C@@H](Cc1c[nH]c2ccccc12)c1nnc(SCc2ccccc2)o1	i	i	i	i	-0.93	i	.	.	.
CCN(CC)c1ccc(/C=C/[N+](=O)[O-])cc1	i	i	56*	i	-10	105*	.	.	.	HEK293 MPD ctr-2=+;HEK293 MPD ctr 2-2=+;TRPC4/MOR mod=386%*;TRPC4/MOR inh 2=32%*;TRPC6 act confirm=434%*
COc1ccc(CNCCc2c[nH]c3ccccc23)c(OC)c1C	i	i	i	i	-8.4*	182*	i	i	4.1%*
O=C(COc1ccccc1)NCCc1cnc[nH]1	i	i	i	i	0.31	i	.	.	.
Cc1c(C)c2ccc(OCC(=O)N3C[C@H]4C[C@@H](C3)c3cccc(=O)n3C4)cc2oc1=O	i	i	i	i	1.1	i	.	.	.
C[C@]12CCC(=O)CC1CCC1C2CC[C@]2(C)C(OC(=O)CCC(=O)O)CCC12 (stereo not given in full)	i	i	i	i	1.5	i	.	.	.
COc1ccc(CN2CCCC(C(=O)c3sccc3C)C2)cc1O (stereo not given)	i	i	i	-7*	-6.2*	i	i	i	i
C[C@H](NC(=O)CCC(=O)N1C[C@H]2C[C@H](C1)c1cccc(=O)n1C2)c1ccccc1	i	i	i	i	0.18	i	.	.	.
CCCC12CN3CCN(CC(C3)/C1=N\NC(=O)c1ccncc1)C2	i	i	i	i	0.82	i	.	.	.
COc1ccc(CNCCc2ccc3c(c2)OCO3)cc1Br	i	i	i	i	-12*	107*	46%*	i	82%*
O=C1C2CCCN2C(c2cccnc2)N1c1ccc(Cl)c(Cl)c1 (stereo not given)	i	i	i	i	-0.25	i	.	.	.
Cc1ncc(CN2CCCC(C(=O)c3ccc(C(C)(C)C)cc3)C2)s1 (stereo not given)	i	i	i	i	0.66	i	.	.	.

High-throughput results deposited in PubChem by Johns Hopkins Ion Channel Center.
